Results: ChEMBL document CHEMBL4308855, “Synthesis, in vitro and in vivo evaluation of 2-aryl-4H-chromene and 3-aryl-1H-benzo[f]chromene derivatives as novel α-glucosidase inhibitors” (Bioorg Med Chem Lett, 2019)
The source made the active and inactive calls. The calls are words filed in the database; no cut-off is given here.

Columns and labels:
Alpha glucosidase = Alpha glucosidase (Homo sapiens, UniProt O43451+P10253+P14410+Q2M2H8); experiment: Inhibition of alpha-glucosidase (unknown origin) using p-nitrophenyl beta-D-glucopyranoside as substrate measured after 20 mins; type: protein assay
Saccharomyces cerevisiae [1] = experiment: Inhibition of Saccharomyces cerevisiae alpha-glucosidase at 1 mM using […] preincubated for 5 mins followed by substrate addition and measured after 15 mins relative to control; conditions: in the assay text read “p-nitrophenyl alpha-D-glucopyranoside” for “p-nitrophenyl beta-D-glucopyranoside”
Procedure, shortened: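 Single-concentration screen at 1 mM against S. cerevisiae α-glucosidase. p-Nitrophenyl-α-D-glucopyranoside substrate was fixed at 1 mM, well above the Km determined in fixed-time runs, to saturate the enzyme. Inhibition is relative to the negative control, with significance by Student t-test (p < 0.05).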

[2] = Inhibition of Saccharomyces cerevisiae alpha-glucosidase using […] preincubated for 5 mins followed by substrate addition and measured after 15 mins; conditions: in the assay text read “p-nitrophenyl alpha-D-glucopyranoside” for “p-nitrophenyl beta-D-glucopyranoside”
Procedure, shortened: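 S. cerevisiae α-glucosidase with p-nitrophenyl-α-D-glucopyranoside substrate fixed at 1 mM (above Km, saturating). Inhibitor was tested across a 10^-3–10^-9 M range. IC50 was obtained by nonlinear regression of the concentration–inhibition data.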

Rattus norvegicus [3] = experiment: In vivo inhibition of intestinal maltase-glucoamylase in Wistar rat assessed as reduction in postprandial hyperglycemia at 2.2 mg/kg, po pretreated for 30 mins followed by maltose challenge and measured after 30 to 120 mins by OMTT; type: functional, organism-based
Procedure, shortened: (§1)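 Male Wistar rats received the test agent per os at the dose in the line, then a 2 g/kg maltose load. Blood glucose was followed after the maltose challenge. n = 5 per group, reported as m ± SEM. Comparisons were by 1-way ANOVA against vehicle and the reference group.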

Saccharomyces cerevisiae [4] = experiment: Potency index, ratio of acarbose IC50 to test compound IC50 for Saccharomyces cerevisiae alpha-glucosidase
Rattus norvegicus [5] = experiment: In vivo inhibition of intestinal maltase-glucoamylase in Wistar rat assessed as reduction in postprandial hyperglycemia at 5 mg/kg, po pretreated for 30 mins followed by maltose challenge and measured after 30 to 120 mins by OMTT; type: functional, organism-based; procedure, shortened: as §1

Oc1cc(O)c2c(c1)O[C@@H](c1ccc(O)c(O)c1)[C@H](O)C2 [(-)-CATECHIN]
IC50 (Alpha glucosidase): 53.8 µM

C1=C(c2ccccc2)Oc2ccc3ccccc3c2C1c1ccccc1 (configuration not stated)
inhibition (Saccharomyces cerevisiae [1]): 39.6%

Cc1ccc(C2=CC(c3ccc(Cl)cc3)c3c(ccc4ccccc34)O2)cc1 (configuration not stated)
inhibition (Saccharomyces cerevisiae [1]): 47.6%
IC50 [2]: 898 µM

CCc1ccc(C2=CCc3c(ccc4ccccc34)O2)cc1
inhibition (Saccharomyces cerevisiae [1]): 91.7%
IC50 [2]: 649 µM

Clc1ccc(C2=CC(c3ccccc3)c3ccccc3O2)cc1 (configuration not stated)
inhibition (Saccharomyces cerevisiae [1]): 69%
IC50 [2]: 950 µM

COc1ccc(C2CCc3c(ccc4ccccc34)O2)cc1 (configuration not stated)
inhibition (Saccharomyces cerevisiae [1]): 19.7%

Clc1ccc(C2=CC(c3ccc(Cl)cc3)c3c(ccc4ccccc34)O2)cc1 (configuration not stated)
inhibition (Saccharomyces cerevisiae [1]): 14.9%

Clc1ccc(C2C=C(c3ccccc3)Oc3ccc4ccccc4c32)cc1 (configuration not stated)
inhibition (Saccharomyces cerevisiae [1]): 18.3%

C1=C(c2ccccc2)Oc2ccccc2C1c1ccccc1 (configuration not stated)
inhibition (Rattus norvegicus [3]): Active
inhibition (Saccharomyces cerevisiae [1]): 60.8%
Ratio IC50 (Saccharomyces cerevisiae [4]): 9
IC50 [2]: 62.3 µM

COc1ccc(C2C=C(c3ccc(O)cc3)Oc3ccc4ccccc4c32)cc1 (configuration not stated)
inhibition (Saccharomyces cerevisiae [1]): 36.1%

C1=C(c2ccccc2)Oc2ccc3ccccc3c2C1
inhibition (Saccharomyces cerevisiae [1]): 10.8%

COc1ccc(C2C=C(c3ccccc3)Oc3ccc4ccccc4c32)cc1OC (configuration not stated)
inhibition (Saccharomyces cerevisiae [1]): 43.7%
IC50 [2]: > 1000 µM

C[C@H]1O[C@H](O[C@H]2[C@H](O)[C@@H](O)[C@@H](O[C@H]3[C@H](O)[C@@H](O)C(O)O[C@@H]3CO)O[C@@H]2CO)[C@H](O)[C@@H](O)[C@@H]1N[C@H]1C=C(CO)[C@@H](O)[C@H](O)[C@H]1O (some centres not stated) [ACARBOSE]
inhibition (Rattus norvegicus [5]): Active
inhibition (Saccharomyces cerevisiae [1]): 55.8%
IC50 [2]: 544 µM
